Our source for the Serum cholesterol, IC50 and Liver cholesterol values is ChEMBL document CHEMBL1123854, “Dissociation of hypolipidemic and antiplatelet actions from adverse myotonic effects of clofibric acid related enantiomers” (J Med Chem, 1987).

The structures appear in SMILES notation. pIC50: −log10 of the molar value.

The species entered for test [1] is Rattus norvegicus. Put plainly: Serum cholesterol level in male Sprague-Dawley rats (fed with high cholesterol semisynthetic diet)before the treatment. Type of test: functional, organism-based. Summed up:
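Male Sprague-Dawley rats fed a high-cholesterol semisynthetic diet for 1 week. Blood was drawn from the orbital plexus under ether anaesthesia before dosing (day -1) for serum cholesterol, which was used to stratify-randomize groups of six. Values are mean ± SD of six rats.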

The species entered for test [2] is Rattus norvegicus. As to the kind of experiment: Serum cholesterol level in male Sprague-Dawley rats (fed with high cholesterol semisynthetic diet) after 4 days of treatment. Type of test: functional, organism-based. The essentials:
(§1)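 Male Sprague-Dawley rats on a high-cholesterol semisynthetic diet for 1 week, then stratified-randomized into groups of six. Dosing was 0.3 mmol/kg twice daily by intragastric route in 0.25% methylcellulose for 1 week; controls received vehicle. Serum cholesterol was measured after 4 and 7 days of dosing. Values are mean ± SD of six rats.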

The species named for test [3] is Homo sapiens. Put plainly: Inhibition against platelet aggregation induced by arachidonic acid(AA) in vitro. Format: functional. The essentials: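 Human platelet-rich plasma from drug-free volunteers; compound preincubated 1 min before arachidonic acid (300–500 μM, lowest level giving maximal transmittance change). Aggregation read by aggregometer over 4 min; IC50 for inhibition of maximal aggregation, mean ± SEM, n = 4–10 donors.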

The species entered for test [4] is Homo sapiens. Put plainly: Inhibition against platelet aggregation induced by adenosine diphosphate (ADP) in vitro. Type of test: functional. Summed up:
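Human platelet-rich plasma from drug-free volunteers; compound preincubated 1 min before ADP (1–3 μM, lowest level giving maximal transmittance change). Aggregation followed by aggregometer for 6 min; IC50 for inhibition of the second phase of maximal aggregation, mean ± SEM, n = 4–10 donors.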

Test [5] is filed under the species Rattus norvegicus. As to the kind of experiment: Inhibition against chloride conductance in rat extensor digitorum longus(EDL) muscle fibers in vitro. Type of test: functional. The essentials: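 Rat EDL fibres (Charles River Sprague-Dawley, normal diet) studied in vitro by square-pulse microelectrode method in normal and chloride-free medium at several drug concentrations. Chloride conductance = membrane conductance in normal minus chloride-free solution. Conductance–concentration curves fit to single-site binding equation by nonlinear least squares to give IC50 ± SD; 7–79 fibres from 2–16 muscles per concentration.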

Test [6] is filed under the species Rattus norvegicus. As to the kind of experiment: Liver cholesterol level in male Sprague-Dawley rats (fed with high cholesterol semisynthetic diet) after 1 week of treatment. Type of test: functional. The essentials: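 Rats prefed high-cholesterol semisynthetic diet 1 week, then stratified by serum cholesterol into groups of six. Dosed 0.3 mmol/kg intragastrically twice daily in 0.25% methylcellulose for 1 week; controls got vehicle. Livers removed after exsanguination; cholesterol measured in lipid extracts. Mean ± SD, six rats.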

The species entered for test [7] is Rattus norvegicus. As to the kind of experiment: Serum cholesterol level in male Sprague-Dawley rats (fed with high cholesterol semisynthetic diet) after 7 days of treatment. Format: functional, organism-based. Summed up: as §1

As usually defined, the pIC50 is the IC50 on a negative log10 scale, so that one unit is a factor of ten. Lower therefore signals a large IC50. As for `CC[C@@H](Oc1ccc(Cl)cc1)C(=O)O`, the figures for the Serum cholesterol in test [1], in test [2] and in test [7] were 275 mg/dL, 158 mg/dL and 184 mg/dL, respectively. In addition, the negative-log IC50 (pIC50) is 3.14 in test [3], 3.16 in test [4] and below 3.64 in test [5]. The Liver cholesterol in test [6] was 34.8 mg (g of tissue)-1.

For `CC[C@H](Oc1ccc(Cl)cc1)C(=O)O`, the Serum cholesterol in test [1] was determined as 278 mg/dL; in test [2], 174 mg/dL; in test [7] it was 193 mg/dL. Moreover, the values for the pIC50 in test [3] and in test [4] were 2.80 and 2.93, respectively. Moreover, the Liver cholesterol in test [6] is listed as 37.2 mg (g of tissue)-1.

As for `CC(C)(Oc1ccc(Cl)cc1)C(=O)O` [CLOFIBRIC ACID], the figures for the Serum cholesterol in test [1], in test [2] and in test [7] were 271 mg/dL, 113 mg/dL and 149 mg/dL, respectively. Also, the pIC50 in test [3] was below 2.40; in test [4] it was 2.91. For the same compound, in test [6], the Liver cholesterol is recorded as 41.9 mg (g of tissue)-1.

Turning to `C[C@@H](Oc1ccc(Cl)cc1)C(=O)O`, the Serum cholesterol in test [1] came to 276 mg/dL; in test [2], 116 mg/dL; in test [7], 119 mg/dL. In addition, the negative logarithm of the IC50 (pIC50) was 3.60 in test [3], 3.70 in test [4] and below 3.64 in test [5]. The Liver cholesterol in test [6] was 40.8 mg (g of tissue)-1.

For the compound `C[C@H](Oc1ccc(Cl)cc1)C(=O)O`, the Serum cholesterol was determined as 279 mg/dL in test [1], 107 mg/dL in test [2] and 184 mg/dL in test [7]. Also, the pIC50 in test [3] was 2.95; in test [4] it was 3.00. The Liver cholesterol in test [6] is listed as 45.4 mg (g of tissue)-1.
